Results on one compound are retold here after ChEMBL document CHEMBL4396876, “Antisulfatase, Osteogenic, and Anticancer Activities of Steroid Sulfatase Inhibitor EO-33 in Mice” (J Med Chem, 2019).

Data set [1] can be described thus: Plasma concentration in Balb/c mouse at 30 mg/kg, sc administered as single dose using MC/EtOH formulation measured after 7 hrs by LC-MS/MS analysis. The data set is classed as ADME, organism-based. An outline of the steps:
(§1)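 Female Balb/c mice, fasted 8 h with free water, given a single dose in 0.1 mL vehicle: EO-33 dissolved in EtOH, then aqueous 0.4% methylcellulose added to a final 8% EtOH. Sacrificed under isoflurane at 1, 3, 7, 12 and 24 h (2–3 mice/group). Cardiac blood collected into K-EDTA and plasma stored at −80 °C. LC-MS/MS on 100 µL plasma. AUC0-24h taken from the five time points.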

Data set [2] has as its system Mus musculus. Kind of data set: In vivo inhibition of STS in ovariectomized Balb/c mouse assessed as reduction in E1S-stimulated uterus weight at 30 mg/kg, sc administered once daily starting from day 2 to day 10 using MC/EtOH formulation and E1S addition on day 5 to 10 measured on day 11 relative to control. Type of data set: functional. An outline of the steps: (§2)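 Female Balb/c mice (15–20 g) ovariectomized under isoflurane, 5/group. Inhibitor given SC in 0.1 mL MC:EtOH (92:8) on days 2–10. E1S (2 µg/mouse, BID) or E1 (0.06 µg/mouse, ID) given SC on days 5–10. Vehicle controls included. Uterus dissected and weighed on day 11. Means ± SEM.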

In data set [3] the test system is Mus musculus. Kind of data set: Anti-estrogenic activity in ovariectomized Balb/c mouse assessed as reversal of E1-induced estrogenic effect at 30 mg/kg, sc administered once daily starting from day 2 to day 10 using MC/EtOH formulation and E1 addition on day 5 to 10 measured on day 11. Type of data set: organism-based. To be noted: in vivo. An outline of the steps: as §2

Data set [4] in a line: Plasma concentration in Balb/c mouse at 10 mg/kg, sc administered as single dose using MC/EtOH formulation measured after 12 hrs by LC-MS/MS analysis. The data set is classed as ADME, organism-based. An outline of the steps:
as §1

Data set [5] in a line: Plasma concentration in Balb/c mouse at 30 mg/kg, sc administered as single dose using PG/DMSO formulation measured after 7 hrs by LC-MS/MS analysis. Type of data set: ADME, organism-based. An outline of the steps:
(§3)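 Female Balb/c mice, fasted 8 h, given a single dose in 0.1 mL of PG or sunflower oil holding a final 8% DMSO. Sacrificed under isoflurane at 7 h (2–3 mice/group). Cardiac blood collected into K-EDTA and plasma analysed by LC-MS/MS.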

Data set [6] can be described thus: Plasma concentration in Balb/c mouse at 30 mg/kg, po administered via gavage as single dose using SO/DMSO formulation measured after 7 hrs by LC-MS/MS analysis. Type of data set: ADME, organism-based. An outline of the steps:
as §3

Data set [7] in a line: Plasma concentration in Balb/c mouse at 30 mg/kg, po administered via gavage as single dose using MC/EtOH formulation measured at 1 hr by LC-MS/MS analysis. Type of data set: ADME, organism-based. An outline of the steps:
as §1

The nature of data set [8]: Plasma concentration in Balb/c mouse at 30 mg/kg, sc administered as single dose using MC/EtOH formulation measured after 24 hrs by LC-MS/MS analysis. Type of data set: ADME, organism-based. An outline of the steps:
as §1

The subject of data set [9] is Mus musculus. Kind of data set: Ex vivo inhibition of STS in ovariectomized Balb/c mouse liver homogenates assessed as reduction in transformation of [3H]-E1S into [3H]-E1 at 15 mg/kg, sc administered twice daily starting from day 2 to day 10 using MC/EtOH formulation and E1S addition on day 5 to 10 measured on day 11 by liquid scintillation counting method relative to control. Type of data set: functional. An outline of the steps:
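Livers collected on day 11 from the OVX Balb/c uterotrophic protocol and homogenized in cold pH 7.4 phosphate buffer with protease inhibitors. 2000 g supernatant, 100 or 500 µg protein, incubated with [3H]-E1S/E1S (final 1 µM) in PBS for 2 h at 37 °C. Xylene extraction, then scintillation counting of both phases. Result given as % E1 formed. Triplicate.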

A short description of data set [10]: AUC (0 to 24 hrs) in Balb/c mouse at 2 mg/kg, sc administered as single dose using MC/EtOH formulation by LC-MS/MS analysis. Type of data set: ADME, organism-based. Also on record: dose 2 mg/kg, time < 24 hr, route subcutaneous. To be noted: in vivo. An outline of the steps:
as §1

The nature of data set [11]: Plasma concentration in Balb/c mouse at 30 mg/kg, sc administered as single dose using MC/EtOH formulation measured after 12 hrs by LC-MS/MS analysis. Type of data set: ADME, organism-based. An outline of the steps:
as §1

Data set [12] can be described thus: AUC (0 to 24 hrs) in Balb/c mouse at 10 mg/kg, sc administered as single dose using MC/EtOH formulation by LC-MS/MS analysis. Also on record: dose 10 mg/kg, time < 24 hr, route subcutaneous. To be noted: in vivo. The data set is classed as ADME, organism-based. An outline of the steps:
as §1

The nature of data set [13]: Plasma concentration in Balb/c mouse at 2 mg/kg, sc administered as single dose using MC/EtOH formulation measured after 12 hrs by LC-MS/MS analysis. Type of data set: ADME, organism-based. An outline of the steps: as §1
The test system of data set [14] is Mus musculus. Kind of data set: In vivo inhibition of STS in sc-dosed ovariectomized Balb/c mouse assessed as reduction in E1S-stimulated uterus weight administered twice daily starting from day 2 to day 10 using MC/EtOH formulation and E1S addition on day 5 to 10 measured on day 11. The data set is classed as functional, organism-based. An outline of the steps:
as §2

Data set [15] can be described thus: Plasma concentration in Balb/c mouse at 30 mg/kg, sc administered as single dose using MC/EtOH formulation measured after 3 hrs by LC-MS/MS analysis. Type of data set: ADME, organism-based. An outline of the steps:
as §1

Data set [16] can be described thus: Toxicity in ovariectomized-induced C57BL/6 mouse model of osteoporosis assessed as effect on body weight at 30 mg/kg, sc administered 6 days per week for 70 days using MC/EtOH formulation measured post last dose. The data set is classed as organism-based. To be noted: in vivo. An outline of the steps:
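Female C57BL/6 mice, 63-70 days old, ovariectomized under isoflurane (sham-operated controls), randomized by weight into groups of 8. Treated SC in 0.1 mL MC:EtOH (92:8) over 70 days; sham and OVX controls received vehicle alone. Mice weighed at the end of the protocol before necropsy.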

A short description of data set [17]: Plasma concentration in Balb/c mouse at 2 mg/kg, sc administered as single dose using MC/EtOH formulation measured after 7 hrs by LC-MS/MS analysis. Type of data set: ADME, organism-based. An outline of the steps:
as §1

The nature of data set [18]: Plasma concentration in Balb/c mouse at 10 mg/kg, sc administered as single dose using MC/EtOH formulation measured at 1 hr by LC-MS/MS analysis. The data set is classed as ADME, organism-based. An outline of the steps:
as §1

A further data set relates to MCF7. Kind of data set: Antitumor activity against human MCF7 cells xenografted in nu/nu Br athymic mouse assessed as effect on […]-stimulated tumor growth by measuring tumor size at 30 mg/kg, sc administered 6 days per week for […] using MC/EtOH formulation measured post-last dose (reference value: 171 %). Type of data set: functional.
The nature of data set [19]: Lipophilicity, log P of the compound. Type of data set: physicochemical. To be noted: octanol/water.
Data set [20] can be described thus: Plasma concentration in Balb/c mouse at 2 mg/kg, sc administered as single dose using MC/EtOH formulation measured after 3 hrs by LC-MS/MS analysis. The data set is classed as ADME, organism-based. An outline of the steps:
as §1

Data set [21] has as its system Mus musculus. Kind of data set: Estrogenic activity in ovariectomized Balb/c mouse assessed as stimulation of uterine weight at 30 mg/kg, sc administered once daily from day 2 to 10 using MC/EtOH formulation measured on day 11. The data set is classed as organism-based. To be noted: in vivo. An outline of the steps:
as §2

Data set [22] can be described thus: AUC (0 to 24 hrs) in Balb/c mouse assessed as (4-(((furan-2-ylmethyl)((5-methylthiophen-2-yl)methyl)amino)methyl)phenyl)(7-hydroxy-3,4-dihydroisoquinolin-2(1H)-yl)methanone level at 30 mg/kg, po administered via gavage as single dose using MC/EtOH formulation by LC-MS/MS analysis. Type of data set: ADME, organism-based. Also on record: dose 30 mg/kg, time < 24 hr, route oral. To be noted: in vivo.

Data set [23] in a line: Plasma concentration in Balb/c mouse at 30 mg/kg, po administered via gavage as single dose using MC/EtOH formulation measured after 12 hrs by LC-MS/MS analysis. Type of data set: ADME, organism-based. An outline of the steps:
as §1

Regarding `Cc1ccc(CN(Cc2ccc(C(=O)N3CCc4ccc(OS(N)(=O)=O)cc4C3)cc2)Cc2ccco2)s1`, the concentration at 7 h is 530 ng/mL in [1], 381 ng/mL in data set [5], 49 ng/mL in [6] and 1 ng/mL in [17]. Also, the inhibition in vivo (usually the relative decrease from the control value, in per cent) at 30 mg/kg in the data set with Mus musculus [2] was found to be 42%. In addition, the Activity entry in the data set with Mus musculus [3] is “Non-Toxic”; in data set [16], “Non-Toxic”; in the data set on MCF7 it was 72%; with Mus musculus [21], “Non-Toxic”. Moreover, the concentration at 12 h in data set [4] is 4 ng/mL; in [11], 64 ng/mL; in [13], 1 ng/mL; in data set [23], 3 ng/mL. Also, the concentration at 1 h in [7] came out at 308 ng/mL; in [18], 2600 ng/mL. The same compound displayed a concentration at 24 h in data set [8] of 13 ng/mL. Besides, in the data set with Mus musculus [9], the inhibition in vivo at 15 mg/kg is 71%. The figures for the AUC(0-t) at 24 h in [10] and in data set [12] were 1130 ng·h/mL and 5200 ng·h/mL, respectively. Further, the inhibition entry with Mus musculus [14] is “Dose-dependent effect”. Moreover, the results for the concentration at 3 h in [15] and in data set [20] were 2190 ng/mL and 33 ng/mL, respectively. The logP (in general, a log measure of how a compound divides between an organic and an aqueous phase) in data set [19] came out at 4.02. In data set [22], the AUC (commonly concentration integrated over time) was 10 ng·h/mL.
